Source: ChEMBL document CHEMBL1126989, “Synthesis and cytotoxicity of 1,6,7,8-substituted 2-(4'-substituted phenyl)-4-quinolones and related compounds: identification as antimitotic agents interacting with tubulin” (J Med Chem, 1993)
≈ marks a conversion by molar mass, not a printed value.

Tests used:
[1] = tested on: L1210 (1565); experiment: Cytotoxicity in vitro expressed as 50% reduction in cell number after a 3-day incubation, in murine leukemia L-1210 cell line; type: functional, cell-based; conditions: Mus musculus, 72 h
In short: (§1)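 Cell lines adapted to antibiotic-free RPMI-1640 with 10% fetal calf serum; ca. 1×10^5 cells per well, overnight stabilization, then serial dilutions added, quadruplicate per concentration; medium-only controls. After 3-4 days, MTT added and incubated overnight; formazan dissolved in DMSO, absorbance at 570 nm. EC50 calculated from two data points bracketing 50% growth inhibition. Actinomycin as positive control.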

[2] = tested on: P388; experiment: Cytotoxicity in vitro expressed as 50% reduction in cell number after a 3-day incubation, in murine leukemia P-388 cell line; type: functional, cell-based; conditions: Mus musculus, P388, 72 h; in short: as §1
[3] = tested on: KB; experiment: Cytotoxicity in vitro expressed as 50% reduction in cell number after a 3-day incubation, in human epidermoid carcinoma KB cell line; type: functional, cell-based; conditions: 72 h; in short: as §1
[4] = tested on: RPMI-7951; experiment: Cytotoxicity in vitro expressed as 50% reduction in cell number after a 3-day incubation, in human melanoma RPMI-7951 cell line; type: functional, cell-based; conditions: RPMI-7951, 72 h; in short: as §1
[5] = tested on: HCT-8; experiment: Cytotoxicity in vitro expressed as 50% reduction in cell number after a 3-day incubation, in human ileocecal carcinoma HCT-8 cell line; type: functional, cell-based; conditions: HCT-8, 72 h; in short: as §1
[6] = tested on: A549; experiment: Cytotoxicity in vitro expressed as 50% reduction in cell number after a 3-day incubation, in human lung carcinoma A-549 cell line; type: functional, cell-based; conditions: A549, 72 h; in short: as §1
[7] = target: Tubulin; experiment: (§2) Inhibition of tubulin polymerization; type: functional
In short: (§3)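 Bovine brain tubulin 1.0 mg/mL (10 μM) with 1.0 M repurified monosodium glutamate, 1.0 mM MgCl2, 4% DMSO and drug; preincubated 15 min at 37 °C, chilled, GTP added; turbidity at 350 nm after jump from 0 to 37 °C, followed 20 min.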

[8] = target: Tubulin beta chain (Bos taurus, UniProt Q6B856); experiment: as §2; type: functional; in short: as §3
[9] = tested on: SF-539; experiment: Inhibition of in vitro cell growth which reduces cell growth to level at start of experiment in CNS SF-539 cell line; type: functional, Homo sapiens
[10] = tested on: SF-539; experiment: Inhibition of in vitro cell growth which reduces cell growth to 50% of level at start of experiment in CNS SF-539 cell line(<-4 in one experiment, >-4 in other experiment); type: functional, Homo sapiens
In short: (§4)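 NCI in vitro disease-oriented screen across about 60 human tumour cell lines. The value is the LC50-type level: the drug concentration that cuts cell number to 50% of the count at the start of the experiment. Values are averages of 2 assays.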

[11] = tested on: HCC 2998; experiment: Inhibition of in vitro cell growth which reduces cell growth to 50% of level at start of experiment in colon HCC2998 cell line; type: functional, Homo sapiens; in short: as §4
[12] = tested on: HCC 2998; experiment: Inhibition of in vitro cell growth which reduces cell growth to level at start of experiment in colon HCC2998 cell line; type: functional, Homo sapiens
[13] = tested on: COLO 205; experiment: Inhibition of in vitro cell growth which reduces cell growth to level at start of experiment in colon COLO-205 cell line; type: functional, Homo sapiens
[14] = target: T1, Tubulin (Bos taurus) (UniProt Q6B856+Q862L2+Q862F3); experiment: Percentage inhibition of colchicine binding(1:1 ratio of inhibitor: colchicine); type: protein assay; conditions: concentration not given here
[15] = tested on: COLO 205; experiment: Inhibition of in vitro cell growth which reduces cell growth to 50% of level at start of experiment in colon COLO-205 cell line (<-4 in one experiment, >-4 in other experiment); type: functional, Homo sapiens; in short: as §4
[16] = tested on: KM-20L2; experiment: Inhibition of in vitro cell growth which reduces cell growth to level at start of experiment in colon KM-20L2 cell line; type: functional, Homo sapiens
[17] = target: T1, Tubulin (Bos taurus); experiment: Percentage inhibition of colchicine binding(10:1 ratio of inhibitor: colchicine); type: protein assay; conditions: concentration not given here
[18] = tested on: KM-20L2; experiment: Inhibition of in vitro cell growth which reduces cell growth to 50% of level at start of experiment in colon KM-20L2 cell line; type: functional, Homo sapiens; in short: as §4
[19] = tested on: HT-29; experiment: Inhibition of in vitro cell growth which reduces cell growth to 50% of level at start of experiment in colon HT-29 cell line; type: functional, Homo sapiens; in short: as §4
[20] = tested on: HT-29; experiment: Inhibition of in vitro cell growth which reduces cell growth to level at start of experiment in colon HT-29 cell line; type: functional, Homo sapiens
[21] = Percentage inhibition of colchicine binding(1: 1 ratio of inhibitor: colchicine); type: functional; conditions: concentration not given here
[22] = tested on: COLO 205; experiment: Inhibition of in vitro cell growth which reduces cell growth to 50% of level at start of experiment in colon COLO-205 cell line; type: functional, Homo sapiens; in short: as §4
[23] = tested on: SF-539; experiment: Inhibition of in vitro cell growth which reduces cell growth to 50% of level at start of experiment in CNS SF-539 cell line; type: functional, Homo sapiens; in short: as §4

Chain of Tubulin beta chain (Q6B856 whole entry): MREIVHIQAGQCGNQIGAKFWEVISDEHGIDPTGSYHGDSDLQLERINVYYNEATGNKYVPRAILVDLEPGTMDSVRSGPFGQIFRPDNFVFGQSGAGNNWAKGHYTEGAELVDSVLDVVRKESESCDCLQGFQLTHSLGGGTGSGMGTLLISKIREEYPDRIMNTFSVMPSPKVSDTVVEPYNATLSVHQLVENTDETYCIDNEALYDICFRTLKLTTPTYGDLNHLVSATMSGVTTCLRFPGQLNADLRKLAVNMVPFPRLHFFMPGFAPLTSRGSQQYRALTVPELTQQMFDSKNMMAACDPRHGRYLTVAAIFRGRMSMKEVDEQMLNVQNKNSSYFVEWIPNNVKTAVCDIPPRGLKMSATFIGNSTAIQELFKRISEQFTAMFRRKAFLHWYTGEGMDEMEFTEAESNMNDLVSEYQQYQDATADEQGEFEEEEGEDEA

Row | SMILES | EC50 [1] [µg/mL] | EC50 [2] [µg/mL] | EC50 [3] [µg/mL] | EC50 [4] [µg/mL] | EC50 [5] [µg/mL] | EC50 [6] [µg/mL] | IC50 [8] [µM] | other results
1 | Oc1cc(-c2ccccc2)nc2cc(Cl)ccc12 | < 0.1 | < 0.1 | < 0.1 | < 0.1 | 0.45 (≈ 1.76 µM) | 2.89 (≈ 11.3 µM) | – | –
2 | Cn1c(-c2ccc(O)cc2)cc(=O)c2ccccc21 | > 10 | > 10 | > 10 | > 10 | 5.71 (≈ 22.7 µM) | > 10 | – | IC50 [7]: > 40 µM
3 | CN(C)CCOc1cc(-c2ccccc2)nc2ccccc12 | > 10 | > 10 | > 4 | – | > 10 | > 10 | – | –
4 | COc1cc(-c2ccccc2)nc2ccccc12 | > 10 | 4.5 (≈ 19.1 µM) | > 10 | – | > 10 | > 10 | – | –
5 | Oc1cc(-c2ccccc2)nc2ccc(F)cc12 | < 0.01 | 0.08 (≈ 0.334 µM) | < 0.01 | 0.53 (≈ 2.22 µM) | 1.36 (≈ 5.68 µM) | 0.38 (≈ 1.59 µM) | 3.3 | –
6 | Oc1cc(-c2ccccc2)nc2cc(F)ccc12 | 0.16 (≈ 0.669 µM) | 0.29 (≈ 1.21 µM) | < 0.1 | 0.37 (≈ 1.55 µM) | 3.45 (≈ 14.4 µM) | 0.96 (≈ 4.01 µM) | 3.7 | TGI [9]: -6; LC50 [10]: >-4; LC50 [11]: >-4; TGI [12]: -5.6; TGI [13]: -6.1; inhibition [14]: 7%; LC50 [15]: -4; TGI [16]: -6.3; inhibition [17]: 34%; LC50 [18]: -5.6; LC50 [19]: >-4; TGI [20]: -5.6
7 | CCCCOc1cc(-c2ccccc2)nc2ccccc12 | > 10 | > 10 | 3.8 (≈ 13.7 µM) | – | > 10 | > 10 | – | –
8 | Oc1ccc2nc(-c3ccccc3)cc(O)c2c1 | 0.83 (≈ 3.5 µM) | 2.86 (≈ 12.1 µM) | 0.41 (≈ 1.73 µM) | 3.92 (≈ 16.5 µM) | 7.75 (≈ 32.7 µM) | 8.14 (≈ 34.3 µM) | 16 | –
9 | Cn1c(-c2ccccc2)cc(=O)c2ccccc21 | > 10 | > 10 | > 10 | > 10 | > 10 | > 10 | > 40 | –
10 | CCOc1cc(-c2ccccc2)nc2ccccc12 | > 10 | 6 (≈ 24.1 µM) | 6.7 (≈ 26.9 µM) | – | > 10 | > 10 | – | –
11 | COCOc1ccc(-c2cc(=O)c3ccccc3n2C)cc1 | > 10 | > 10 | – | – | – | – | – | –
12 | CC(C)COc1cc(-c2ccccc2)nc2ccccc12 | > 10 | > 10 | > 4 | – | > 10 | > 10 | – | –
13 | COc1cccc2c(O)cc(-c3ccccc3)nc12 | 7.68 (≈ 30.6 µM) | > 10 | 5.05 (≈ 20.1 µM) | > 10 | 0.55 (≈ 2.19 µM) | 6.77 (≈ 26.9 µM) | > 40 | –
14 | CS(=O)(=O)Oc1cc(-c2ccccc2)nc2ccccc12 | 6.04 (≈ 20.2 µM) | > 10 | 2.8 (≈ 9.35 µM) | – | 5.6 (≈ 18.7 µM) | 6.21 (≈ 20.7 µM) | – | –
15 | COc1ccc2c(O)cc(-c3ccccc3)nc2c1 | 0.57 (≈ 2.27 µM) | 0.67 (≈ 2.67 µM) | 0.53 (≈ 2.11 µM) | 0.43 (≈ 1.71 µM) | 4.86 (≈ 19.3 µM) | 0.73 (≈ 2.91 µM) | 4.8 | –
16 | Oc1cc(-c2ccccc2)nc2ccccc12 | 0.06 (≈ 0.271 µM) | 0.08 (≈ 0.362 µM) | 0.09 (≈ 0.407 µM) | 0.37 (≈ 1.67 µM) | 0.8 (≈ 3.62 µM) | 0.5 (≈ 2.26 µM) | – | IC50 [7]: 7.3 µM
17 | Oc1cc(-c2ccccc2)nc2c(O)cccc12 | > 10 | > 10 | > 10 | > 10 | > 10 | > 10 | – | –
18 | Oc1cc(-c2ccccc2)nc2c(F)cccc12 | 0.67 (≈ 2.8 µM) | 0.78 (≈ 3.26 µM) | 0.53 (≈ 2.22 µM) | 0.38 (≈ 1.59 µM) | 0.04 (≈ 0.167 µM) | 0.61 (≈ 2.55 µM) | 11 | –
19 | CCCOc1cc(-c2ccccc2)nc2ccccc12 | > 10 | 6.9 (≈ 26.2 µM) | 4.5 (≈ 17.1 µM) | – | > 10 | > 10 | – | –
20 | COc1ccc(/C=C\c2cc(OC)c(OC)c(OC)c2)cc1O | – | – | – | – | – | – | – | inhibition [21]: 97%
21 | c1ccc(COc2cc(-c3ccccc3)nc3ccccc23)cc1 | > 10 | > 10 | 1.6 (≈ 5.14 µM) | – | > 10 | > 10 | – | –
22 | Oc1ccc2c(O)cc(-c3ccccc3)nc2c1 | 0.45 (≈ 1.9 µM) | 0.81 (≈ 3.41 µM) | 0.55 (≈ 2.32 µM) | 0.52 (≈ 2.19 µM) | > 10 | 0.81 (≈ 3.41 µM) | 3.4 | –
23 | Cc1ccc2nc(-c3ccccc3)cc(O)c2c1 | 0.72 (≈ 3.06 µM) | 0.49 (≈ 2.08 µM) | 0.55 (≈ 2.34 µM) | 0.53 (≈ 2.25 µM) | 0.9 (≈ 3.83 µM) | 0.53 (≈ 2.25 µM) | – | –
24 | COc1ccc2nc(-c3ccccc3)cc(O)c2c1 | 0.06 (≈ 0.239 µM) | 0.33 (≈ 1.31 µM) | 0.08 (≈ 0.318 µM) | 0.36 (≈ 1.43 µM) | 1 (≈ 3.98 µM) | 0.19 (≈ 0.756 µM) | 2.7 | TGI [9]: -6.2; LC50 [22]: -4.4; LC50 [11]: >-4; TGI [12]: -6.2; LC50 [23]: -4.4; TGI [13]: -6.1; inhibition [14]: 8%; TGI [16]: -5.9; inhibition [17]: 53%; LC50 [18]: -4.6; LC50 [19]: >-4; TGI [20]: -6.1
25 | COc1cc([C@@H]2c3cc4c(cc3[C@H](O)[C@H]3COC(=O)[C@H]23)OCO4)cc(OC)c1OC [PODOFILOX] | – | – | – | – | – | – | 1.3 | –
26 | CC(C)Oc1cc(-c2ccccc2)nc2ccccc12 | > 10 | > 10 | 4.2 (≈ 15.9 µM) | – | > 10 | > 10 | – | –
